Experimental data as given in ChEMBL document CHEMBL3994579, “Synthesis and antibacterial activity of novel 3-O-descladinosylazithromycin derivatives” (2017).
Converted amounts (≈) assume the structure as drawn.

Columns and labels:
Format in all cases: functional
Staphylococcus aureus [1] = assay: Antibacterial activity against erythromycin-susceptible Staphylococcus aureus ATCC 25923 by broth microdilution method
Summary of the method: (§1)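 MICs were determined in vitro by broth microdilution following the NCCL-recommended method. Azithromycin and clarithromycin were run alongside as reference antibiotics on the same strain panel.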

Escherichia coli = assay: Antibacterial activity against penicillin-susceptible Escherichia coli ATCC 25922 by broth microdilution method; summary of the method: as §1
Streptococcus pyogenes [2] = assay: Antibacterial activity against erythromycin-susceptible Streptococcus pyogenes clinical isolate by broth microdilution method; summary of the method: as §1
Pseudomonas aeruginosa = assay: Antibacterial activity against penicillin-susceptible Pseudomonas aeruginosa ATCC 27853 by broth microdilution method; summary of the method: as §1
Bacillus subtilis = assay: Antibacterial activity against erythromycin/penicillin-susceptible Bacillus subtilis ATCC 9372 by broth microdilution method; summary of the method: as §1
[3] = tested on: Staphylococcus epidermidis; assay: Antibacterial activity against penicillin-resistant Staphylococcus epidermidis clinical isolate by broth microdilution method
Summary of the method: (§2)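 Broth microdilution per NCCL recommendation, read as minimal inhibitory concentration, run alongside azithromycin and clarithromycin references. Strains: S. pneumoniae B1 (erythromycin-resistant, ermB), A22072 (erythromycin-resistant, mefA), AB11 (erythromycin-resistant, erm and mef); S. aureus ATCC29213 ([…]); S. epidermidis clinical isolate (penicillin-resistant, not characterized).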

Staphylococcus aureus [4] = assay: Antibacterial activity against […] Staphylococcus aureus ATCC 29213 by broth microdilution method; summary of the method: as §2
Streptococcus pneumoniae [5] = assay: Antibacterial activity against erythromycin-resistant Streptococcus pneumoniae B1 expressing ermB gene by broth microdilution method; summary of the method: as §2
Streptococcus pneumoniae [6] = assay: Antibacterial activity against erythromycin-resistant Streptococcus pneumoniae A22072 expressing mefA gene by broth microdilution method; summary of the method: as §2
Streptococcus pneumoniae [7] = assay: Antibacterial activity against erythromycin-resistant Streptococcus pneumoniae AB11 expressing ermB/mefA genes by broth microdilution method; summary of the method: as §2
Streptococcus pyogenes [8] = assay: Antibacterial activity against erythromycin-resistant Streptococcus pyogenes R1 clinical isolate by broth microdilution method

Row | SMILES | MIC (Staphylococcus aureus [1]) | MIC (Escherichia coli) | MIC (Streptococcus pyogenes [2]) | MIC (Pseudomonas aeruginosa) | MIC (Bacillus subtilis) | MIC [3] | MIC (Staphylococcus aureus [4]) | MIC (Streptococcus pneumoniae [5]) | MIC (Streptococcus pneumoniae [6]) | MIC (Streptococcus pneumoniae [7]) | MIC (Streptococcus pyogenes [8])
1 | CCCCc1ccc(NC(=O)O[C@H]2[C@H](O[C@@H]3[C@@H](C)[C@H](O)[C@@H](C)C(=O)O[C@H](CC)[C@@]4(C)OC(=O)O[C@@H]4[C@@H](C)N(C)C[C@H](C)C[C@@]3(C)O)O[C@H](C)C[C@@H]2N(C)C)cc1 | 32 µg/mL (≈ 40.4 µM) | 128 µg/mL (≈ 162 µM) | 8 µg/mL (≈ 10.1 µM) | 128 µg/mL (≈ 162 µM) | 128 µg/mL (≈ 162 µM) | 64 µg/mL (≈ 80.8 µM) | 128 µg/mL (≈ 162 µM) | 256 µg/mL (≈ 323 µM) | 64 µg/mL (≈ 80.8 µM) | 32 µg/mL (≈ 40.4 µM) | 64 µg/mL (≈ 80.8 µM)
2 | CC[C@H]1OC(=O)[C@H](C)[C@@H](O)[C@H](C)[C@@H](O[C@@H]2O[C@H](C)C[C@H](N(C)C)[C@H]2OC(=O)Nc2cccc(OC)c2)[C@](C)(O)C[C@@H](C)CN(C)[C@H](C)[C@H]2OC(=O)O[C@@]21C | 32 µg/mL (≈ 41.8 µM) | 64 µg/mL (≈ 83.6 µM) | 2 µg/mL (≈ 2.61 µM) | 64 µg/mL (≈ 83.6 µM) | 128 µg/mL (≈ 167 µM) | 64 µg/mL (≈ 83.6 µM) | 128 µg/mL (≈ 167 µM) | 128 µg/mL (≈ 167 µM) | 16 µg/mL (≈ 20.9 µM) | 32 µg/mL (≈ 41.8 µM) | 128 µg/mL (≈ 167 µM)
3 | CC[C@H]1OC(=O)[C@H](C)[C@@H](OC(=O)N(C)c2ccccc2)[C@H](C)[C@@H](O[C@@H]2O[C@H](C)C[C@H](N(C)C)[C@H]2OC(C)=O)[C@](C)(O)C[C@@H](C)CN(C)[C@H](C)[C@H]2OC(=O)O[C@@]21C | – | – | – | – | – | 128 µg/mL (≈ 162 µM) | – | – | – | – | –
4 | CC[C@H]1OC(=O)[C@H](C)[C@@H](O)[C@H](C)[C@@H](O[C@@H]2O[C@H](C)C[C@H](N(C)C)[C@H]2OC(=O)Nc2ccccc2)[C@](C)(O)C[C@@H](C)CN(C)[C@H](C)[C@H]2OC(=O)O[C@@]21C | 32 µg/mL (≈ 43.5 µM) | 64 µg/mL (≈ 87 µM) | 0.5 µg/mL (≈ 0.679 µM) | 32 µg/mL (≈ 43.5 µM) | 32 µg/mL (≈ 43.5 µM) | 32 µg/mL (≈ 43.5 µM) | 128 µg/mL (≈ 174 µM) | 128 µg/mL (≈ 174 µM) | 8 µg/mL (≈ 10.9 µM) | 8 µg/mL (≈ 10.9 µM) | 128 µg/mL (≈ 174 µM)
5 | CC[C@H]1OC(=O)[C@H](C)[C@@H](OC(=O)Nc2ccccc2F)[C@H](C)[C@@H](O[C@@H]2O[C@H](C)C[C@H](N(C)C)[C@H]2OC(C)=O)[C@](C)(O)C[C@@H](C)CN(C)[C@H](C)[C@H]2OC(=O)O[C@@]21C | 32 µg/mL (≈ 40.2 µM) | 64 µg/mL (≈ 80.4 µM) | 4 µg/mL (≈ 5.03 µM) | 128 µg/mL (≈ 161 µM) | 32 µg/mL (≈ 40.2 µM) | 64 µg/mL (≈ 80.4 µM) | 64 µg/mL (≈ 80.4 µM) | 128 µg/mL (≈ 161 µM) | 8 µg/mL (≈ 10.1 µM) | 32 µg/mL (≈ 40.2 µM) | 128 µg/mL (≈ 161 µM)
6 | CCCCCNC(=O)O[C@H]1[C@H](C)[C@@H](O[C@@H]2O[C@H](C)C[C@H](N(C)C)[C@H]2OC(C)=O)[C@](C)(O)C[C@@H](C)CN(C)[C@H](C)[C@H]2OC(=O)O[C@]2(C)[C@@H](CC)OC(=O)[C@@H]1C | 32 µg/mL (≈ 41.5 µM) | 128 µg/mL (≈ 166 µM) | 4 µg/mL (≈ 5.18 µM) | 128 µg/mL (≈ 166 µM) | 32 µg/mL (≈ 41.5 µM) | 32 µg/mL (≈ 41.5 µM) | 64 µg/mL (≈ 82.9 µM) | 64 µg/mL (≈ 82.9 µM) | 32 µg/mL (≈ 41.5 µM) | 128 µg/mL (≈ 166 µM) | 128 µg/mL (≈ 166 µM)
7 | CC[C@H]1OC(=O)[C@H](C)[C@@H](O)[C@H](C)[C@@H](O[C@@H]2O[C@H](C)C[C@H](N(C)C)[C@H]2OC(=O)Nc2cccc(F)c2)[C@](C)(O)C[C@@H](C)CN(C)[C@H](C)[C@H]2OC(=O)O[C@@]21C | 32 µg/mL (≈ 42.4 µM) | 128 µg/mL (≈ 170 µM) | 1 µg/mL (≈ 1.33 µM) | 128 µg/mL (≈ 170 µM) | 128 µg/mL (≈ 170 µM) | 64 µg/mL (≈ 84.9 µM) | 128 µg/mL (≈ 170 µM) | 256 µg/mL (≈ 340 µM) | 8 µg/mL (≈ 10.6 µM) | 16 µg/mL (≈ 21.2 µM) | 128 µg/mL (≈ 170 µM)
8 | CCCCCCNC(=O)O[C@@H]1[C@@H](C)N(C)C[C@H](C)C[C@@](C)(O)[C@H](O[C@@H]2O[C@H](C)C[C@H](N(C)C)[C@H]2O)[C@@H](C)[C@H](OC(=O)Nc2ccccc2)[C@@H](C)C(=O)O[C@H](CC)[C@@]1(C)O | 16 µg/mL (≈ 19.1 µM) | 64 µg/mL (≈ 76.5 µM) | 1 µg/mL (≈ 1.19 µM) | 64 µg/mL (≈ 76.5 µM) | 4 µg/mL (≈ 4.78 µM) | – | – | – | – | – | –
9 | CC[C@H]1OC(=O)[C@H](C)[C@@H](OC(=O)Nc2ccccc2)[C@H](C)[C@@H](O[C@@H]2O[C@H](C)C[C@H](N(C)C)[C@H]2OC(C)=O)[C@](C)(O)C[C@@H](C)CN(C)[C@H](C)[C@H]2OC(=O)O[C@@]21C | 32 µg/mL (≈ 41.1 µM) | 32 µg/mL (≈ 41.1 µM) | 0.25 µg/mL (≈ 0.321 µM) | 64 µg/mL (≈ 82.3 µM) | 32 µg/mL (≈ 41.1 µM) | 16 µg/mL (≈ 20.6 µM) | 128 µg/mL (≈ 165 µM) | 128 µg/mL (≈ 165 µM) | 4 µg/mL (≈ 5.14 µM) | 64 µg/mL (≈ 82.3 µM) | 128 µg/mL (≈ 165 µM)
